# Activity calls are given as the source filed them. No cut-off for these calls is given here.
# What was measured:
# Gamma-secretase [1] = experiment: Inhibition of gamma secretase in human H4 cells overexpressing human APP assessed as reduction in amyloid beta-42 secretion after 22 hrs; type: cell-based
# Procedure, shortened: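 Human neuroglioma H4 cells overexpressing human APP were seeded at 30,000 cells/well in IMDM with 10% FCS and […] hygromycin B, then held 2 h at 37 °C, 5% CO2. Test agents were given as a ten-point 1:1 serial dilution in IMDM without FCS, with final Me2SO 0.4%, for 22 h. Secreted Aβ42 in the supernatant was measured by bead ECL sandwich (biotin-6E10 capture, ruthenylated BAP15 detection, 3 h RT). IC50 was taken from the dose-response curve.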
# Cytochrome P450 2D6 = Cytochrome P450 2D6 (Homo sapiens, UniProt P10635); experiment: Inhibition of CYP2D6; type: ADME
# Cytochrome P450 3A4 = Cytochrome P450 3A4 (Homo sapiens, UniProt P08684); experiment: Inhibition of CYP3A4; type: ADME
# Mus musculus [2] = experiment: Antialzheimer activity in transgenic mouse overexpressing APP Swedish FAD mutant assessed as reduction in amyloid beta-42 level in brain at 100 mg/kg, po; type: functional
# Procedure, shortened: (§1)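 Transgenic mice about 3 months old, overexpressing APP-Swe under the mouse Thy-1 promoter, were dosed orally. Brains were taken 4 h later and homogenized in 1% DEA. Brain Aβ42 was quantified by LP ECL, and brain compound exposure was measured by LC–MS/MS.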
# [3] = target: Inosine-5'-monophosphate dehydrogenase 2 (Homo sapiens, UniProt P12268); experiment: Inhibition of IMPDH2
# Gamma-secretase [4] = experiment: Inhibition of gamma secretase in human H4 cells overexpressing human APP assessed as reduction in amyloid beta-40 secretion after 22 hrs; type: cell-based
# Procedure, shortened: (§2)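 Human H4 neuroglioma cells overexpressing human APP were plated at 30,000 cells/well in IMDM with 10% FCS and […] hygromycin B, and incubated 2 h at 37 °C, 5% CO2. Compounds were added as a ten-point 1:1 serial dilution series in FCS-free IMDM, with final Me2SO 0.4%, for 22 h at 37 °C. The culture supernatant was then assayed.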
# Gamma-secretase [5] = experiment: Modulation of gamma secretase in human H4 cells overexpressing human APP assessed as increase in amyloid beta-38 secretion after 22 hrs; type: cell-based; procedure, shortened: as §2
# [6] = target: Gamma-secretase (Homo sapiens) (UniProt Q96BI3+Q9NZ42+Q8WW43+P49768+Q92542+P49810); experiment: Modulation of gamma secretase in human H4 cells overexpressing human APP assessed as effect on total amyloid beta up to 20 uM after 22 hrs; type: cell-based; procedure, shortened: as §2
# [7] = Modulation of gamma secretase in cell-based assay assessed as change in notch protein level up to 25 uM
# [8] = Inhibition of gamma secretase in rat primary neurons assessed as reduction in amyloid beta-42 secretion
# Mus musculus [9] = experiment: Antialzheimer activity in transgenic mouse overexpressing APP Swedish FAD mutant assessed as reduction in amyloid beta-42 level in brain at 100 mg/kg, po after 4 hrs; type: functional, organism-based; parameters: dose 100 mg/kg; procedure, shortened: as §1
# Mus musculus [10] = experiment: Antialzheimer activity in transgenic mouse overexpressing APP Swedish FAD mutant assessed as reduction in amyloid beta-42 level in brain at 150 mg/kg, po after 4 hrs; type: functional; parameters: scale not given: the % may be the effect or the level left; procedure, shortened: as §1
# Mus musculus [11] = experiment: Antialzheimer activity in transgenic mouse overexpressing APP Swedish FAD mutant assessed as reduction in amyloid beta-42 level in brain at 150 mg/kg, po after 7 hrs; type: functional; parameters: scale not given: the % may be the effect or the level left
# Procedure, shortened: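 Oral dosing was given to APP-Swe transgenic mice (Thy-1 promoter) about 3 months old. Brain homogenates in 1% DEA were analysed by LP ECL for Aβ42.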
# [12] = Fraction unbound in transgenic mouse overexpressing APP Swedish FAD mutant; type: ADME, organism-based; details: in vivo
# Mus musculus [13] = experiment: Antialzheimer activity in transgenic mouse overexpressing APP Swedish FAD mutant assessed as reduction in amyloid beta-42 level in brain at 30 mg/kg, po; type: functional, organism-based; parameters: dose 30 mg/kg; procedure, shortened: as §1
# [14] = Oral bioavailability in transgenic mouse overexpressing APP Swedish FAD mutant at 7.2 mg/kg; type: ADME, organism-based; details: in vivo
# Procedure, shortened: (§3)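 Mouse pharmacokinetics used an iv dose of 0.7 mg/kg and a po dose of 7.2 mg/kg. Compound levels in plasma and brain were determined by LC–MS/MS over 0–24 h.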
# [15] = Plasma clearance in transgenic mouse overexpressing APP Swedish FAD mutant at 7.2 mg/kg, po and 0.7 mg/kg, iv; type: ADME, organism-based; procedure, shortened: as §3
# [16] = Volume of distribution at steady state in transgenic mouse overexpressing APP Swedish FAD mutant at 7.2 mg/kg, po and 0.7 mg/kg, iv; type: ADME, organism-based; details: in vivo, read-out: Vdss; procedure, shortened: as §3
# [17] = Half life in transgenic mouse overexpressing APP Swedish FAD mutant at 7.2 mg/kg, po and 0.7 mg/kg, iv; type: ADME, organism-based; details: in vivo; procedure, shortened: as §3
# [18] = Ratio of drug level in brain to plasma in transgenic mouse overexpressing APP Swedish FAD mutant at 7.2 mg/kg, po and 0.7 mg/kg, iv; type: ADME, organism-based; details: read-out: BPR; procedure, shortened: as §3
# Mus musculus [19] = experiment: Antialzheimer activity in po dosed transgenic mouse overexpressing APP Swedish FAD mutant assessed as reduction in amyloid beta-42 level in brain measured after 4 hrs; type: functional; procedure, shortened: as §1
# Cytochrome P450 3A4, sequence (P08684 whole entry): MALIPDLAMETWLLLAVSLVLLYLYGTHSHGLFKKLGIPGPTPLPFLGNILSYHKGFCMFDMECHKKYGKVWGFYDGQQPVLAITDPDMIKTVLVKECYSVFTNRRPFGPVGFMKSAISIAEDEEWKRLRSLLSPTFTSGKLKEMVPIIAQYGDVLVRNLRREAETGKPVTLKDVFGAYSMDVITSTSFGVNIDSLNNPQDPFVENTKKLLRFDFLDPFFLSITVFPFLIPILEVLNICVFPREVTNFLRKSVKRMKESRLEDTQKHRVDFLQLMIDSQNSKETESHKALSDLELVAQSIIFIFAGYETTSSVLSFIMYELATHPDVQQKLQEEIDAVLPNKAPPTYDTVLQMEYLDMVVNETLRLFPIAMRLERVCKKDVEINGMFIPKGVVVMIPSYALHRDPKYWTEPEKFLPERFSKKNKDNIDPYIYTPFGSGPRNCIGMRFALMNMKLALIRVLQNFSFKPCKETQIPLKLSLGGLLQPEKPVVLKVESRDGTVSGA
# Cytochrome P450 2D6, sequence (P10635 whole entry): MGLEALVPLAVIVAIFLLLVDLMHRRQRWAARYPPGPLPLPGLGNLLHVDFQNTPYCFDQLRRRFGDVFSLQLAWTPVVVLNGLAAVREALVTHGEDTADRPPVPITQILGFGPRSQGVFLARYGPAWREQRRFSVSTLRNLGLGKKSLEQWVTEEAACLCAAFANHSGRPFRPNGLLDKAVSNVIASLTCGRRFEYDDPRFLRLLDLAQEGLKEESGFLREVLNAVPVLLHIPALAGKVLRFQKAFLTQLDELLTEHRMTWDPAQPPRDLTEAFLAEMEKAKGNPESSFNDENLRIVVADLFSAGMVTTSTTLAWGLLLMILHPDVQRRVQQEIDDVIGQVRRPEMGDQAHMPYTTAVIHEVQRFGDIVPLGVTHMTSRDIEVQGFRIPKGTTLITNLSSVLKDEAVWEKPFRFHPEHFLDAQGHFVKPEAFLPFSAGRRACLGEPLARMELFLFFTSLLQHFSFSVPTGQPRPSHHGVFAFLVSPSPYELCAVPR
IC50 (Gamma-secretase [1]),IC50 (Cytochrome P450 2D6),Structure (SMILES),further results
376 nM,< 500 nM,c1ccc(C2CCCc3sc(Nc4ccc(-c5ccnnc5)cc4)nc32)cc1 (stereo not drawn),–
898 nM,< 500 nM,COc1ccc(Br)cc1-c1csc(Nc2ccc(-n3cnc(C)c3)c(OC)c2)n1,IC50 (Cytochrome P450 3A4): 2200 nM
319 nM,< 500 nM,c1ccc(C2CCCc3sc(Nc4ccc(-c5ccncc5)cc4)nc32)cc1 (stereo not drawn),Activity (Mus musculus [2]): inactive
133 nM,< 500 nM,Cc1cn(-c2ccc(Nc3nc4c(s3)CCCC4c3ccccc3)cc2)cn1 (stereo not drawn),–
880 nM,< 500 nM,COc1ccc(Br)cc1-c1csc(Nc2ccc(-n3cnc(C)c3)cc2)n1,IC50 (Cytochrome P450 3A4): 1200 nM
675 nM,< 200 nM,Cc1cn(-c2ccc(Nc3nc4c(s3)CCCC4c3ccccc3)cc2Cl)cn1 (stereo not drawn),–
127 nM,< 500 nM,Cc1nc(C)c(-c2ccc(Nc3nc4c(s3)CCCC4c3ccccc3)cc2)o1 (stereo not drawn),–
789 nM,< 500 nM,COc1ccc(Br)cc1-c1csc(Nc2ccc(-n3ccnc3)c(OC)c2)n1,IC50 (Cytochrome P450 3A4): < 200 nM
2870 nM,< 500 nM,Cc1ncc(C)c(-c2ccc(Nc3nc4c(s3)CCCC4c3ccccc3)cc2)n1 (stereo not drawn),–
815 nM,< 500 nM,COc1cc(Nc2nc(C)c(Cc3cccc(Cl)c3)s2)ccc1-c1cnco1,IC50 [3]: 400 nM; IC50 (Gamma-secretase [4]): 3700 nM; EC50 (Gamma-secretase [5]): 1500 nM; Activity [6]: inactive; Activity [7]: inactive
339 nM,< 500 nM,COc1cc(Nc2ncc(C(O)c3ccc(Cl)cc3)s2)ccc1-n1cnc(C)c1 (stereo not drawn),–
483 nM,< 500 nM,Cc1cc(-c2ccc(Nc3nc4c(s3)CCCC4c3ccccc3)cc2)nc(C)n1 (stereo not drawn),–
> 1250 nM,< 500 nM,Cc1cn(-c2ccc(Nc3nc4c(s3)CCCC4c3ccccc3)cc2C(F)(F)F)cn1 (stereo not drawn),–
733 nM,< 500 nM,Cc1cn(-c2ccc(Nc3nc4c(s3)CCCC4c3ccccc3)cc2C)cn1 (stereo not drawn),–
–,–,COc1cc(/C=C2\CCCN([C@@H](C)c3ccc(F)cc3)C2=O)ccc1-n1cnc(C)c1,IC50 [8]: 42 nM
212 nM,< 500 nM,COc1cc(Nc2nc3c(s2)CCCC3c2ccccc2)ccc1-c1sc(C)nc1C (stereo not drawn),–
244 nM,< 500 nM,COc1cc(Nc2nc3c(s2)CCCC3c2ccccc2)ccc1-c1cnn(C)c1 (stereo not drawn),Activity (Mus musculus [9]): inactive

IC50 (Gamma-secretase [1]),IC50 (Cytochrome P450 2D6),Structure (SMILES),further results
209 nM,< 500 nM,Cc1cn(-c2ccc(Nc3nc4c(s3)CCCC4c3ccccc3)cc2O)cn1 (stereo not drawn),–
651 nM,< 500 nM,Cc1nsc(-c2ccc(Nc3nc4c(s3)CCCC4c3ccccc3)cc2)n1 (stereo not drawn),–
214 nM,< 500 nM,COc1cc(Nc2nc(C)c(Cc3cccc(Cl)c3)s2)ccc1-n1cnc(C)c1,Activity (Mus musculus [10]): 47%; Activity (Mus musculus [11]): 22%; Fu [12]: < 0.1%
5550 nM,< 500 nM,c1ccc(C2CCCc3sc(Nc4ccc(-n5cncn5)cc4)nc32)cc1 (stereo not drawn),–
44 nM,< 200 nM,COc1cc(Nc2nc3c(s2)CCCC3c2ccccc2)ccc1-n1cnc(C)c1 (stereo not drawn),Activity (Mus musculus [13]): Active; bioavailability [14]: 25%; clearance [15]: 18.3 mL/min/kg; Vd [16]: 4.6 L/kg; half-life [17]: 2.5 h; Kp [18]: 0.4; ED50 (Mus musculus [19]): 40 mg/kg
> 5000 nM,< 500 nM,COc1ccc(Br)cc1-c1csc(Nc2ccc(-n3ccnc3)cc2)n1,IC50 (Cytochrome P450 3A4): < 200 nM
999 nM,< 500 nM,COc1cc(Nc2nc3c(s2)CCCC3c2ccccc2)ccc1-c1nnc(C)o1 (stereo not drawn),–
52 nM,< 500 nM,Cc1cn(-c2ccc(Nc3nc4c(s3)CCCC4c3ccccc3)cc2F)cn1 (stereo not drawn),–
133 nM,< 500 nM,Cc1ncc(-c2ccc(Nc3nc4c(s3)CCCC4c3ccccc3)cc2)o1 (stereo not drawn),–
> 40000 nM,< 500 nM,COc1cc(N(Cc2ccccc2)c2nc(C)c(Cc3ccc(Cl)cc3)s2)ccc1-n1cnc(C)c1,–
3430 nM,< 500 nM,COc1cc(Nc2nc3c(s2)CCCC3c2ccccc2)ccc1-c1nc(C)no1 (stereo not drawn),–
123 nM,< 200 nM,Cc1cn(-c2ccc(Nc3nc4c(s3)CCCC4c3ccccc3)cc2C#N)cn1 (stereo not drawn),–
3360 nM,< 500 nM,COc1cc(Nc2nc3c(s2)CCCC3c2ccccc2)ccc1C#N (stereo not drawn),–
136 nM,< 500 nM,COc1cc(Nc2nc(C(C)(C)c3ccc(Cl)cc3)cs2)ccc1-n1cnc(C)c1,–
86 nM,< 500 nM,COc1cc(Nc2nc3c(s2)CCCC3c2ccccc2)ccc1-c1cnc(C)o1 (stereo not drawn),Activity (Mus musculus [2]): 47%
252 nM,< 500 nM,COc1cc(Nc2nc3c(s2)CCCC3c2ccccc2)ccc1-c1cnc(C)s1 (stereo not drawn),Activity (Mus musculus [2]): inactive
